Target: T1, PAP(248–286) (Homo sapiens, UniProt P15309)
T1 sequence (P15309 248-286): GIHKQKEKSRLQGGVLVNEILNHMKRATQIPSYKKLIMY
Assay: isothermal titration calorimetry
Type: binding
How it was run: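 Freshly prepared monomeric peptide (600 μM) in deionized water brought to 1× PBS was titrated from the syringe into a low-volume nano-ITC cell holding the test compound (80 μM). The compound was neutralised with NaOH to physiological pH and diluted in water/PBS. Both solutions were degassed 10 min at 37 °C. Heats and enthalpies were fitted with an independent binding model.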

O=C1O[C@H]([C@@H](O)CO)C(O)=C1O [ascorbic acid]
Kd: 8.59 µM
